Among the data in ChEMBL document CHEMBL4190362, “Synthesis, biological evaluation and quantitative structure-active relationships of 1,3-thiazolidin-4-one derivatives. A promising chemical scaffold endowed with high antifungal potency and low cytotoxicity” (Eur J Med Chem, 2017) are MIC values, retold here.

Holding throughout (assay type): functional
For one test, the system named is Pichia kudriavzevii. Kind of test: Antifungal activity against Candida krusei clinical isolates assessed as inhibition of microbial growth incubated for 24 hrs by broth microdilution method. The method, boiled down: (§1)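 Twenty-two clinical Candida isolates (8 C. albicans, 4 C. glabrata, 3 C. tropicalis, 3 C. krusei, 2 C. parapsilosis, 2 C. sake) were identified by colony morphology and biochemistry and subcultured at 35 °C for purity. Compounds were dissolved in DMSO and tested by broth microdilution in Sabouraud dextrose broth per NCCLS/CLSI/EUCAST guidance. Values are geometric mean MIC per species (µg/mL).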
In general terms: Broth dilution looks for growth in wells or tubes with falling amounts of substance.

The next test concerns Staphylococcus warneri. Kind of test: Antibacterial activity against Staphylococcus warneri assessed as inhibition of microbial growth incubated for 18 to 22 hrs by broth microdilution method. In a few lines:
(§2)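 Broth microdilution in Mueller-Hinton II broth following NCCLS recommendations; compounds dissolved in DMSO.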

The test system of another test is Nakaseomyces glabratus. Kind of test: Antifungal activity against Candida glabrata clinical isolates assessed as inhibition of microbial growth incubated for 24 hrs by broth microdilution method. In a few lines: as §1
The test system of a further test is Candida albicans. Kind of test: Antifungal activity against Candida albicans clinical isolates assessed as inhibition of microbial growth incubated for 24 hrs by broth microdilution method. The method, boiled down: as §1
Another test has as its system Enterococcus faecalis. The test can be described thus: Antibacterial activity against Streptococcus faecalis assessed as inhibition of microbial growth incubated for 18 to 22 hrs by broth microdilution method. In a few lines: as §2
The subject of the next test is Enterobacter. The test can be described thus: Antibacterial activity against Enterobacter spp. assessed as inhibition of microbial growth incubated for 18 to 22 hrs by broth microdilution method. The method, boiled down:
as §2

In the next test the test system is Escherichia coli. The test can be described thus: Antibacterial activity against Escherichia coli assessed as inhibition of microbial growth incubated for 18 to 22 hrs by broth microdilution method. In a few lines: as §2
The next test concerns Staphylococcus aureus. The test can be described thus: Antibacterial activity against Staphylococcus aureus assessed as inhibition of microbial growth incubated for 18 to 22 hrs by broth microdilution method. The method, boiled down: as §2
The next test has as its system Klebsiella oxytoca. Kind of test: Antibacterial activity against Klebsiella oxytoca assessed as inhibition of microbial growth incubated for 18 to 22 hrs by broth microdilution method. In a few lines:
as §2

The next test deals with Proteus mirabilis. The test can be described thus: Antibacterial activity against Proteus mirabilis assessed as inhibition of microbial growth incubated for 18 to 22 hrs by broth microdilution method. In a few lines:
as §2

The subject of the next test is [Candida] sake. Kind of test: Antifungal activity against Candida sake clinical isolates assessed as inhibition of microbial growth incubated for 24 hrs by broth microdilution method. Particulars: Fermentozyma sake. In a few lines: as §1
The test system of the next test is Candida tropicalis. The test can be described thus: Antifungal activity against Candida tropicalis clinical isolates assessed as inhibition of microbial growth incubated for 24 hrs by broth microdilution method. In a few lines:
as §1

A further test relates to Candida parapsilosis. The test can be described thus: Antifungal activity against Candida parapsilosis clinical isolates assessed as inhibition of microbial growth incubated for 24 hrs by broth microdilution method. Conditions: Lodderomyces parapsilosis. The method, boiled down: as §1

As to `CC(C)=C/C(C)=N\N=C1\SCC(=O)N1Cc1ccccc1`, the MIC in the test on Pichia kudriavzevii is 8 µg/mL; with Staphylococcus warneri it was ≥ 256 µg/mL; in the test with Nakaseomyces glabratus, 2 µg/mL; in the test with Candida albicans, 128 µg/mL; in the test with Enterococcus faecalis, ≥ 256 µg/mL; with Enterobacter, ≥ 256 µg/mL. The MIC in the test on Escherichia coli is ≥ 256 µg/mL; with Staphylococcus aureus it was ≥ 256 µg/mL; in the test on Klebsiella oxytoca, ≥ 256 µg/mL; with Proteus mirabilis, ≥ 256 µg/mL; in test [Candida] sake, 8 µg/mL; in the test with Candida tropicalis, 128 µg/mL. Besides, in the test on Candida parapsilosis, the MIC was found to be 8 µg/mL.

Take `CCCCC/C(C)=N\N=C1\SCC(=O)N1Cc1ccccc1`: the MIC in the test with Pichia kudriavzevii was 16 µg/mL; with Staphylococcus warneri, ≥ 256 µg/mL; in the test on Nakaseomyces glabratus, 8 µg/mL; with Candida albicans, 8 µg/mL; with Enterococcus faecalis, ≥ 256 µg/mL; with Enterobacter it was ≥ 256 µg/mL. Moreover, the MIC in the test with Escherichia coli is ≥ 256 µg/mL; in the test with Staphylococcus aureus, ≥ 256 µg/mL; in the test on Klebsiella oxytoca it was ≥ 256 µg/mL; in the test with Proteus mirabilis it was ≥ 256 µg/mL; in test [Candida] sake, 16 µg/mL; in the test with Candida tropicalis it was 16 µg/mL. In addition, the MIC in the test with Candida parapsilosis was 16 µg/mL.

With `CC(C)=N/N=C1/SCC(=O)N1Cc1ccccc1`, the MIC in the test on Pichia kudriavzevii was 256 µg/mL; with Staphylococcus warneri it was ≥ 256 µg/mL; in the test with Nakaseomyces glabratus it was 256 µg/mL; with Candida albicans, 256 µg/mL; in the test with Enterococcus faecalis, ≥ 256 µg/mL; in the test on Enterobacter it was ≥ 256 µg/mL. The minimum inhibitory concentration (MIC) in the test with Escherichia coli was ≥ 256 µg/mL; in the test on Staphylococcus aureus, ≥ 256 µg/mL; in the test with Klebsiella oxytoca, ≥ 256 µg/mL; in the test on Proteus mirabilis, ≥ 256 µg/mL; in test [Candida] sake, 256 µg/mL; with Candida tropicalis, 256 µg/mL. Further, the MIC in the test with Candida parapsilosis was determined as 256 µg/mL.

Take `C/C(=N/N=C1/SCC(=O)N1Cc1ccccc1)c1ccc2ccc3ccccc3c2c1`: the minimum inhibitory concentration (MIC) with Pichia kudriavzevii is 4 µg/mL; in the test on Staphylococcus warneri it was ≥ 256 µg/mL; with Nakaseomyces glabratus, 2 µg/mL; in the test with Candida albicans, 2 µg/mL; in the test with Enterococcus faecalis it was ≥ 256 µg/mL; in the test with Enterobacter, ≥ 256 µg/mL. The MIC in the test with Escherichia coli was ≥ 256 µg/mL; in the test with Staphylococcus aureus it was ≥ 256 µg/mL; in the test on Klebsiella oxytoca, ≥ 256 µg/mL; in the test with Proteus mirabilis it was ≥ 256 µg/mL; in test [Candida] sake it was 8 µg/mL; with Candida tropicalis, 2 µg/mL. Also, the MIC with Candida parapsilosis came to 2 µg/mL.

As to `C/C(=N/N=C1/SCC(=O)N1Cc1ccccc1)c1ccc(Cl)s1`, the MIC with Pichia kudriavzevii is 128 µg/mL; in the test on Staphylococcus warneri, ≥ 256 µg/mL; with Nakaseomyces glabratus it was 8 µg/mL; with Candida albicans it was 256 µg/mL; with Enterococcus faecalis it was ≥ 256 µg/mL; in the test on Enterobacter, ≥ 256 µg/mL. The MIC was ≥ 256 µg/mL in the test with Escherichia coli; ≥ 256 µg/mL in the test with Staphylococcus aureus; ≥ 256 µg/mL in the test with Klebsiella oxytoca; ≥ 256 µg/mL in the test with Proteus mirabilis; 128 µg/mL in [Candida] sake; 256 µg/mL in the test with Candida tropicalis. In the test with Candida parapsilosis, the minimum inhibitory concentration (MIC) came out at 128 µg/mL.

For the compound `O=C1CS/C(=N/N=C\c2ccccn2)N1Cc1ccccc1`, the MIC is 4 µg/mL with Pichia kudriavzevii; ≥ 256 µg/mL with Staphylococcus warneri; 4 µg/mL with Nakaseomyces glabratus; 4 µg/mL with Candida albicans; ≥ 256 µg/mL with Enterococcus faecalis; ≥ 256 µg/mL in the test on Enterobacter. The MIC with Escherichia coli is ≥ 256 µg/mL; in the test on Staphylococcus aureus, ≥ 256 µg/mL; in the test with Klebsiella oxytoca it was ≥ 256 µg/mL; with Proteus mirabilis it was ≥ 256 µg/mL; in test [Candida] sake it was 2 µg/mL; in the test on Candida tropicalis it was 4 µg/mL. In addition, the MIC in the test on Candida parapsilosis is 16 µg/mL.

As for `O=C1CS/C(=N/N=C\c2ccccc2[N+](=O)[O-])N1Cc1ccccc1`, the MIC was 2 µg/mL in the test on Pichia kudriavzevii; ≥ 256 µg/mL with Staphylococcus warneri; 2 µg/mL in the test with Nakaseomyces glabratus; 2 µg/mL with Candida albicans; ≥ 256 µg/mL with Enterococcus faecalis; ≥ 256 µg/mL with Enterobacter. Moreover, the MIC was ≥ 256 µg/mL with Escherichia coli; ≥ 256 µg/mL in the test with Staphylococcus aureus; ≥ 256 µg/mL in the test with Klebsiella oxytoca; ≥ 256 µg/mL with Proteus mirabilis; 4 µg/mL in [Candida] sake; 2 µg/mL with Candida tropicalis. In addition, in the test on Candida parapsilosis, the MIC came out at 2 µg/mL.

In general, MIC refers to the smallest concentration in the dilution series that meets the test's criterion for growth inhibition.
